Measurements as given in ChEMBL document CHEMBL2396522, “Synthesis and pharmacological profiling of analogues of benzyl quinolone carboxylic acid (BQCA) as allosteric modulators of the M1 muscarinic receptor” (J Med Chem, 2013).

Legend:
[1] = molecular target: T1, Muscarinic acetylcholine receptor M1 (Homo sapiens) (UniProt P11229); assay: Displacement of [3H]-NMS from human muscarinic M1 acetylcholine receptor expressed CHO cells after 4 hrs by scintillation counting; type: cell-based
T1 sequence (whole entry): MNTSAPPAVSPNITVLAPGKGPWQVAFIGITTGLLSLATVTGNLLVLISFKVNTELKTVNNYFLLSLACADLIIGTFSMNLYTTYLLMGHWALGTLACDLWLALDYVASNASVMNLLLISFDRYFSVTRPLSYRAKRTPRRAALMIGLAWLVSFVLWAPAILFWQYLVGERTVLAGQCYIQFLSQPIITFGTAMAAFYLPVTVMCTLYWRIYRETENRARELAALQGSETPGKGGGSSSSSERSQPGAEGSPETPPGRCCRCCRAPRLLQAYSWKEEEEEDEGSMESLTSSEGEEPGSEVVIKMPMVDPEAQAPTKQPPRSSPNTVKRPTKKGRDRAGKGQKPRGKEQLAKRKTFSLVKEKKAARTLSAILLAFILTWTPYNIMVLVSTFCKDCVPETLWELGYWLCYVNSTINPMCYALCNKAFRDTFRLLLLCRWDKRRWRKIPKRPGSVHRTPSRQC
Summary of the method: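 Whole FlpInCHO cells stably expressing human M1 mAChR, 20000/well, grown 8 h at 37 °C then serum-starved overnight. Binding buffer 10 mM HEPES, 100 mM NaCl, 10 mM MgCl2, pH 7.4. […] Ice-cold 0.9% NaCl washes, scintillation counting. Curves fitted to allosteric ternary complex model giving pKB and log α.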

[2] = molecular target: T2, Muscarinic acetylcholine receptor M1 (Homo sapiens, UniProt P11229); assay: Agonist activity at human muscarinic M1 acetylcholine receptor expressed CHO cells assessed as intracellular calcium mobilization after 1 hr by Fluo-4-AM based fluorescence assay; type: functional, cell-based
T2 sequence (P11229 whole entry): T1 sequence (whole entry)
Summary of the method: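 FlpInCHO cells stably expressing human M1 were seeded at 20000/well, grown 8 h at 37 °C in DMEM with 5% FBS, and serum-starved overnight. They were loaded 1 h at 37 °C with 1 μM Fluo-4-AM in HEPES Ca2+ buffer (0.5% BSA, 4 mM probenecid, pH 7.4). Modulator alone was added at 20 s and fluorescence was read at 485/520 nm over 100 s. Peak minus baseline was normalized to 100 μM ATP. Efficacy came from an operational model of allosteric agonism.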

[3] = molecular target: T2, Muscarinic acetylcholine receptor M1; assay: Allosteric modulation of human muscarinic M1 acetylcholine receptor expressed CHO cells assessed as intracellular calcium mobilization after 1 hr by Fluo-4-AM based fluorescence assay; type: functional, cell-based
Summary of the method: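 Cells were FlpInCHO-hM1, serum-starved overnight, then loaded 1 h at 37 °C with 1 μM Fluo-4-AM in Ca2+ buffer (pH 7.4, 4 mM probenecid). ACh titrations with or without increasing modulator concentrations were co-added at 20 s. Curves were fitted to an operational model of allosterism (αβ, τB). Experiments were done three to four times in duplicate.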

Row | Compound | pKb [1] | further results
1 | COc1ccc(Cn2cc(C(=O)NCc3ccccc3)c(=O)c3c(F)ccc(F)c32)cc1 | 4.63 | –
2 | CCOC(=O)c1cn(Cc2ccc(OC)cc2)c2c(F)ccc(F)c2c1=O | 5.12 | –
3 | COc1ccc(Cn2cc(C#N)c(=O)c3c(F)ccc(F)c32)cc1 | 4.66 | –
4 | COc1ccc(Cn2cc(C(=O)N[C@H]3CCCC[C@@H]3O)c(=O)c3c(F)ccc(F)c32)cc1 | 4.99 | –
5 | COc1ccc(Cn2cc(C(=O)N3CCCCC3)c(=O)c3c(F)ccc(F)c32)cc1 | 4.71 | –
6 | CNC(=O)c1cn(Cc2ccc(OC)cc2)c2c(F)ccc(F)c2c1=O | 4.92 | –
7 | COc1ccc(Cn2cc(-c3nnn[nH]3)c(=O)c3c(F)ccc(F)c32)cc1 | 4.97 | –
8 | CCOC(=O)c1cn(Cc2ccc(OC)cc2)c2c(OC)cccc2c1=O | 4.51 | –
9 | O=C(O)c1cn(CC2CCN(C(=O)Nc3ccccc3)CC2)c2ccccc2c1=O | 4.66 | –
10 | NCC#Cc1ccc(Cn2cc(C(=O)O)c(=O)c3c(F)ccc(F)c32)cc1 | 4.96 | –
11 | O=C(O)c1cn(CC2CCNCC2)c2ccccc2c1=O | 4.82 | –
12 | COc1ccc(Cn2cc(C(=O)O)c(=O)c3c(F)ccc(F)c32)cc1 | 4.96 | EC50 [2]: 0.0316 µM; EC50 [3]: 0.0316 µM
13 | COc1ccc(Cn2cc(C(=O)NN3CCCCC3)c(=O)c3c(F)ccc(F)c32)cc1 | 5.07 | –
14 | O=C(O)c1cn(CC2CCN(Cc3ccccc3)CC2)c2ccccc2c1=O | 5.13 | –
15 | COc1ccc(Cn2cc(C(=O)N3CCOCC3)c(=O)c3c(F)ccc(F)c32)cc1 | 4.97 | –
16 | CCOC(=O)c1cn(Cc2ccc(OC)cc2)c2cccc(OC)c2c1=O | 4.22 | –
17 | COc1ccc(Cn2cc(C(=O)NCCO)c(=O)c3c(F)ccc(F)c32)cc1 | 4.65 | –
18 | CC(C)(C)OC(=O)N1CCC(Cn2cc(C(=O)O)c(=O)c3ccccc32)CC1 | 4.7 | –
19 | COc1ccc(Cn2cc(C(=O)NS(C)(=O)=O)c(=O)c3c(F)ccc(F)c32)cc1 | 4.63 | –
20 | CCNC(=O)c1cn(Cc2ccc(OC)cc2)c2c(F)ccc(F)c2c1=O | 5.78 | –
21 | COc1ccc(Cn2cc(C(N)=O)c(=O)c3c(F)ccc(F)c32)cc1 | 5.17 | –
22 | COc1ccc(-n2cc(C(=O)O)c(=O)c3ccccc32)cc1 | 4.65 | –
23 | COc1ccc(Cn2cc(C(=O)N(C)C)c(=O)c3c(F)ccc(F)c32)cc1 | 4.48 | –
24 | COc1ccc(Cn2cc(C(=O)NC(C)=O)c(=O)c3c(F)ccc(F)c32)cc1 | 4.35 | –

Second part, led by results:

Row | pKb [1] | Compound | further results
25 | 4.8 | COc1ccc(Cn2cc(C(=O)Nc3ccccc3)c(=O)c3c(F)ccc(F)c32)cc1 | –
26 | 4.86 | COc1ccc(Cn2cc(C(=O)O)c(=O)c3c(F)ccc(OC)c32)cc1 | –
27 | 5.71 | COc1cccc2c(=O)c(C(=O)O)cn(Cc3ccc(-c4ccccc4)cc3)c12 | –
28 | 5.55 | O=C(O)c1cn(Cc2ccc(-c3ccccc3)cc2)c2c(F)ccc(O)c2c1=O | –
29 | 4.75 | COc1ccc(Cn2cc(C(=O)O)c(=O)c3cccc(OC)c32)cc1 | –
30 | 5.36 | O=C(O)c1cn(Cc2ccc(-c3ccccc3)cc2)c2c(F)ccc(F)c2c1=O | –
31 | 5.67 | COc1cccc2c1c(=O)c(C(=O)O)cn2Cc1ccc(-c2ccccc2)cc1 | –
32 | 4.82 | CCOC(=O)c1cn(Cc2ccc(OC)cc2)c2c(OC)ccc(F)c2c1=O | –
33 | 4.72 | COc1ccc(Cn2cc(C(=O)O)c(=O)c3ccccc32)cc1 | –
34 | 5.16 | CCOC(=O)c1cn(Cc2ccc(-c3ccccc3)cc2)c2cccc(OC)c2c1=O | –
35 | 4.08 | CCOC(=O)c1cn(Cc2ccc(-c3ccccc3)cc2)c2c(OC)cccc2c1=O | –
36 | 5.32 | CCOC(=O)c1cn(Cc2ccc(-c3ccccc3)cc2)c2c(OC)ccc(F)c2c1=O | –
37 | 5.55 | O=C(O)c1cn(Cc2cccc(-c3ccccc3)c2)c2c(F)ccc(F)c2c1=O | –
38 | 4.8 | COc1ccc(Cn2cc(C(=O)NO)c(=O)c3c(F)ccc(F)c32)cc1 | –
39 | 5 | O=C(O)c1cn(Cc2ccccc2-c2ccccc2)c2c(F)ccc(F)c2c1=O | –
40 | 4.62 | COc1ccc(Cn2cc(C(=O)O)c(=O)c3c(OC)cccc32)cc1 | –
41 | 3.75 | CCOC(=O)c1cn(Cc2ccc(-c3ccccc3)cc2)c2c(F)ccc(F)c2c1=O | –
42 | 5.84 | COc1ccc(F)c2c(=O)c(C(=O)O)cn(Cc3ccc(-c4ccccc4)cc3)c12 | –
43 | 4.73 | O=C(O)c1cn(-c2ccc(-c3ccccc3)cc2)c2ccccc2c1=O | –
